ChEMBL document CHEMBL1157144, “Novel 16-membered macrolides modified at C-12 and C-13 positions of midecamycin A1 and miokamycin. Part 1: Synthesis and evaluation of 12,13-carbamate and 12-arylalkylamino-13-hydroxy analogues” (2008)
≈ marks a conversion by molar mass, not a printed value.

Legend:
Assay type in all cases: functional
[1] = tested on: Staphylococcus aureus; experiment: Antibacterial activity against ermC-inducible resistant Staphylococcus aureus after 20 hrs by agar dilution method
Procedure, shortened: (§1)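 Agar dilution MIC. The inoculum came from a seed culture in Sensitivity test broth. A 5 µl portion of a cell suspension of about 10^6 CFU/ml was inoculated onto Sensitivity disk agar supplemented with 5% horse blood. Plates were incubated at 37 °C for 20 h, then MIC was read.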

[2] = tested on: Moraxella catarrhalis; experiment: Antibacterial activity against standard Moraxella catarrhalis after 20 hrs by agar dilution method
Procedure, shortened: (§2)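 MIC by agar dilution. Strains grown on blood agar plates for seed culture. About 5 µl of a suspension of roughly 10^6 CFU/ml spotted onto Sensitivity disk agar with 5% horse blood. Plates incubated at 37 °C for 20 h, then MIC read.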

[3] = tested on: Staphylococcus aureus; experiment: Antibacterial activity against ermB-inducible resistant Staphylococcus aureus after 20 hrs by agar dilution method; procedure, shortened: as §1
[4] = tested on: Haemophilus influenzae; experiment: Antibacterial activity against susceptible Haemophilus influenzae after 20 hrs by agar dilution method; procedure, shortened: as §2
[5] = tested on: Staphylococcus aureus; experiment: Antibacterial activity against susceptible Staphylococcus aureus after 20 hrs by agar dilution method; procedure, shortened: as §1
[6] = tested on: Streptococcus pyogenes; experiment: Antibacterial activity against mefE efflux-resistant Streptococcus pyogenes after 20 hrs by agar dilution method
Procedure, shortened: (§3)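 Agar dilution MIC. Streptococcal strains were pre-cultured on blood agar plates. A 5 µl portion of a cell suspension of about 10^6 CFU/ml was inoculated onto Sensitivity disk agar supplemented with 5% horse blood. Plates were incubated at 37 °C for 20 h, then MIC was read.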

[7] = tested on: Staphylococcus aureus; experiment: Antibacterial activity against ermA-constitutive resistant Staphylococcus aureus after 20 hrs by agar dilution method; procedure, shortened: as §1
[8] = tested on: Streptococcus pyogenes; experiment: Antibacterial activity against ermB-constitutive resistant Streptococcus pyogenes after 20 hrs by agar dilution method; procedure, shortened: as §3
[9] = tested on: Streptococcus pneumoniae; experiment: Antibacterial activity against mefE efflux-resistant Streptococcus pneumoniae after 20 hrs by agar dilution method; procedure, shortened: as §3
[10] = tested on: Streptococcus pyogenes; experiment: Antibacterial activity against standard Streptococcus pyogenes after 20 hrs by agar dilution method; procedure, shortened: as §2
[11] = tested on: Streptococcus pneumoniae; experiment: Antibacterial activity against ermB-inducible resistant Streptococcus pneumoniae after 20 hrs by agar dilution method; procedure, shortened: as §3
[12] = tested on: Haemophilus influenzae; experiment: Antibacterial activity against standard Haemophilus influenzae after 20 hrs by agar dilution method; procedure, shortened: as §2
[13] = tested on: Staphylococcus aureus; experiment: Antibacterial activity against standard Staphylococcus aureus after 20 hrs by agar dilution method; procedure, shortened: as §1
[14] = tested on: Streptococcus pneumoniae; experiment: Antibacterial activity against susceptible Streptococcus pneumoniae after 20 hrs by agar dilution method; procedure, shortened: as §2
[15] = tested on: Streptococcus pneumoniae; experiment: Antibacterial activity against ermB-constitutive resistant Streptococcus pneumoniae after 20 hrs by agar dilution method; procedure, shortened: as §3

| SMILES | MIC [1] | MIC [2] | MIC [3] | MIC [4] | MIC [5] | MIC [6] | MIC [7] | MIC [8] | MIC [9] | MIC [10] | MIC [11] | MIC [12] | MIC [13] | MIC [14] | MIC [15] |
| --- | --- | --- | --- | --- | --- | --- | --- | --- | --- | --- | --- | --- | --- | --- | --- |
| CCC(=O)O[C@@H]1CC(=O)O[C@H](C)C[C@H](O)[C@H](N(C)C)/C=C/[C@H](OC(C)=O)[C@H](C)C[C@H](CC=O)[C@H](O[C@@H]2O[C@H](C)[C@@H](O[C@H]3C[C@@](C)(O)[C@@H](OC(=O)CC)[C@H](C)O3)[C@H](N(C)C)[C@H]2O)[C@H]1OC | 0.78 mg/L (≈ 0.851 µM) | 1.56 mg/L (≈ 1.7 µM) | 1.56 mg/L (≈ 1.7 µM) | 25 mg/L (≈ 27.3 µM) | 0.78 mg/L (≈ 0.851 µM) | 0.39 mg/L (≈ 0.425 µM) | > 100 mg/L | > 100 mg/L | 0.2 mg/L (≈ 0.218 µM) | 0.2 mg/L (≈ 0.218 µM) | > 100 mg/L | 1.56 mg/L (≈ 1.7 µM) | 0.78 mg/L (≈ 0.851 µM) | 0.2 mg/L (≈ 0.218 µM) | > 100 mg/L |
| CCC(=O)O[C@@H]1CC(=O)O[C@H](C)C[C@H](O)[C@H](N(C)CCCCCCc2ccccc2)/C=C/[C@H](OC(C)=O)[C@H](C)C[C@H](CC=O)[C@H](O[C@@H]2O[C@H](C)[C@@H](O[C@H]3C[C@@](C)(O)[C@@H](OC(=O)CC)[C@H](C)O3)[C@H](N(C)C)[C@H]2O)[C@H]1OC | 0.39 mg/L (≈ 0.367 µM) | 0.78 mg/L (≈ 0.734 µM) | 0.2 mg/L (≈ 0.188 µM) | 25 mg/L (≈ 23.5 µM) | 0.39 mg/L (≈ 0.367 µM) | 0.2 mg/L (≈ 0.188 µM) | 100 mg/L (≈ 94 µM) | 25 mg/L (≈ 23.5 µM) | 0.2 mg/L (≈ 0.188 µM) | 0.2 mg/L (≈ 0.188 µM) | 6.25 mg/L (≈ 5.88 µM) | 6.25 mg/L (≈ 5.88 µM) | 0.39 mg/L (≈ 0.367 µM) | 0.1 mg/L (≈ 0.094 µM) | 50 mg/L (≈ 47 µM) |
| CCC(=O)O[C@@H]1CC(=O)O[C@H](C)C[C@H](O)[C@H](N(C)CCCc2cccc3ccccc23)/C=C/[C@H](OC(C)=O)[C@H](C)C[C@H](CC=O)[C@H](O[C@@H]2O[C@H](C)[C@@H](O)[C@H](N(C)C)[C@H]2O)[C@H]1OC | 0.78 mg/L (≈ 0.895 µM) | 0.025 mg/L (≈ 0.0287 µM) | 0.78 mg/L (≈ 0.895 µM) | 3.13 mg/L (≈ 3.59 µM) | 0.78 mg/L (≈ 0.895 µM) | 0.39 mg/L (≈ 0.448 µM) | > 100 mg/L | > 100 mg/L | 0.1 mg/L (≈ 0.115 µM) | 0.1 mg/L (≈ 0.115 µM) | 100 mg/L (≈ 115 µM) | 0.78 mg/L (≈ 0.895 µM) | 0.39 mg/L (≈ 0.448 µM) | 0.025 mg/L (≈ 0.0287 µM) | > 100 mg/L |
| CCC(=O)O[C@@H]1CC(=O)O[C@H](C)C[C@H](O)[C@H](N(C)CCCc2ccnc3ccccc23)/C=C/[C@H](OC(C)=O)[C@H](C)C[C@H](CC=O)[C@H](O[C@@H]2O[C@H](C)[C@@H](O[C@H]3C[C@@](C)(O)[C@@H](OC(=O)CC)[C@H](C)O3)[C@H](N(C)C)[C@H]2O)[C@H]1OC | 0.2 mg/L (≈ 0.187 µM) | 0.39 mg/L (≈ 0.364 µM) | 0.1 mg/L (≈ 0.0933 µM) | 12.5 mg/L (≈ 11.7 µM) | 0.1 mg/L (≈ 0.0933 µM) | 0.1 mg/L (≈ 0.0933 µM) | > 100 mg/L | > 100 mg/L | 0.025 mg/L (≈ 0.0233 µM) | 0.05 mg/L (≈ 0.0466 µM) | 0.78 mg/L (≈ 0.727 µM) | 1.56 mg/L (≈ 1.45 µM) | 0.1 mg/L (≈ 0.0933 µM) | 0.013 mg/L (≈ 0.0121 µM) | 50 mg/L (≈ 46.6 µM) |
| CCC(=O)O[C@@H]1CC(=O)O[C@H](C)C[C@H](O)[C@H](N(C)CCCc2cnc3ccccc3c2)/C=C/[C@H](OC(C)=O)[C@H](C)C[C@H](CC=O)[C@H](O[C@@H]2O[C@H](C)[C@@H](O)[C@H](N(C)C)[C@H]2O)[C@H]1OC | 1.56 mg/L (≈ 1.79 µM) | 0.2 mg/L (≈ 0.229 µM) | 1.56 mg/L (≈ 1.79 µM) | 6.25 mg/L (≈ 7.17 µM) | 1.56 mg/L (≈ 1.79 µM) | 3.13 mg/L (≈ 3.59 µM) | > 100 mg/L | > 100 mg/L | 0.39 mg/L (≈ 0.447 µM) | 0.78 mg/L (≈ 0.894 µM) | > 100 mg/L | 1.56 mg/L (≈ 1.79 µM) | 1.56 mg/L (≈ 1.79 µM) | 0.2 mg/L (≈ 0.229 µM) | > 100 mg/L |
| CCC(=O)O[C@@H]1CC(=O)O[C@H](C)C[C@H](O)[C@H](N(C)CCCc2ccnc3ccccc23)/C=C/[C@H](OC(C)=O)[C@H](C)C[C@H](CC=O)[C@H](O[C@@H]2O[C@H](C)[C@@H](O)[C@H](N(C)C)[C@H]2O)[C@H]1OC | 0.39 mg/L (≈ 0.447 µM) | 0.05 mg/L (≈ 0.0573 µM) | 0.39 mg/L (≈ 0.447 µM) | 1.56 mg/L (≈ 1.79 µM) | 0.39 mg/L (≈ 0.447 µM) | 1.56 mg/L (≈ 1.79 µM) | > 50 mg/L | > 50 mg/L | 0.1 mg/L (≈ 0.115 µM) | 0.1 mg/L (≈ 0.115 µM) | 12.5 mg/L (≈ 14.3 µM) | 0.39 mg/L (≈ 0.447 µM) | 0.2 mg/L (≈ 0.229 µM) | 0.025 mg/L (≈ 0.0287 µM) | > 50 mg/L |
| CCC(=O)O[C@@H]1CC(=O)O[C@H](C)C[C@H](O)[C@H](N(C)CCCn2cnc(-c3cccnc3)c2)/C=C/[C@H](OC(C)=O)[C@H](C)C[C@H](CC=O)[C@H](O[C@@H]2O[C@H](C)[C@@H](O[C@H]3C[C@@](C)(O)[C@@H](OC(=O)CC)[C@H](C)O3)[C@H](N(C)C)[C@H]2O)[C@H]1OC | 0.39 mg/L (≈ 0.358 µM) | 1.56 mg/L (≈ 1.43 µM) | 0.39 mg/L (≈ 0.358 µM) | 25 mg/L (≈ 23 µM) | 0.2 mg/L (≈ 0.184 µM) | 0.2 mg/L (≈ 0.184 µM) | > 100 mg/L | > 100 mg/L | 0.1 mg/L (≈ 0.0919 µM) | 0.1 mg/L (≈ 0.0919 µM) | 100 mg/L (≈ 91.9 µM) | 1.56 mg/L (≈ 1.43 µM) | 0.39 mg/L (≈ 0.358 µM) | 0.06 mg/L (≈ 0.0551 µM) | > 100 mg/L |
